ChEMBL document CHEMBL2040797, “Synthesis of benzimidazoles bearing oxadiazole nucleus as anticancer agents” (2012)

Assays:
Type in all cases: functional
[1] = tested on: NCI-H226; assay: Growth inhibition of human NCI-H226 cells at 10 uM after 48 hrs by sulforhodamine B assay; details: NCI-H226, 48 h, read-out: GI
In short: (§1)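 NCI one-dose primary screen at 10 (printed mM) across the 60-line panel. Cells in RPMI 1640 with 5% FBS and 2 mM L-glutamine, plated at 5000–40,000 cells/well and incubated 24 h before dosing. Exposure 48 h at 37 °C, 5% CO2. Adherent cells were fixed with cold TCA, suspension cells fixed after settling. SRB stain, absorbance 515 nm. Reported as percent growth of treated cells relative to control.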

[2] = tested on: NCI-H23; assay: Growth inhibition of human NCI-H23 cells at 10 uM after 48 hrs by sulforhodamine B assay; details: NCI-H23, 48 h, read-out: GI; in short: as §1
[3] = tested on: NCI-H322M; assay: Growth inhibition of human NCI-H322M cells at 10 uM after 48 hrs by sulforhodamine B assay; details: read-out: GI; in short: as §1
[4] = tested on: NCI-H460; assay: Growth inhibition of human NCI-H460 cells at 10 uM after 48 hrs by sulforhodamine B assay; details: NCI-H460, 48 h, read-out: GI; in short: as §1
[5] = tested on: HCT-15; assay: Growth inhibition of human HCT15 cells at 10 uM after 48 hrs by sulforhodamine B assay; details: HCT-15, 48 h, read-out: GI; in short: as §1
[6] = tested on: HT-29; assay: Growth inhibition of human HT-29 cells at 10 uM after 48 hrs by sulforhodamine B assay; details: HT-29, 48 h, read-out: GI; in short: as §1
[7] = tested on: U-251; assay: Growth inhibition of human U251 cells at 10 uM after 48 hrs by sulforhodamine B assay; details: U-251, 48 h, read-out: GI
In short: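 NCI-60 single-dose screen. Cells grown in RPMI 1640 with 5% FBS and L-glutamine, plated at 5000–40,000 cells/well by doubling time, and preincubated 24 h at 37 °C, 5% CO2. Compound stocks in DMSO, added at one concentration, then incubated 48 h. Adherent cells fixed with cold TCA (10% final), stained with 0.4% SRB, dye solubilized in 10 mM Tris base, A515 read. Reported as percent growth relative to untreated control.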

[8] = tested on: M14; assay: Growth inhibition of human M14 cells at 10 uM after 48 hrs by sulforhodamine B assay; details: M14, 48 h, read-out: GI; in short: as §1
[9] = tested on: IGROV-1; assay: Growth inhibition of human IGROV1 cells at 10 uM after 48 hrs by sulforhodamine B assay; details: IGROV-1, 48 h, read-out: GI; in short: as §1
[10] = tested on: OVCAR-3; assay: Growth inhibition of human OVCAR3 cells at 10 uM after 48 hrs by sulforhodamine B assay; details: OVCAR-3, 48 h, read-out: GI; in short: as §1
[11] = tested on: OVCAR-4; assay: Growth inhibition of human OVCAR4 cells at 10 uM after 48 hrs by sulforhodamine B assay; details: OVCAR-4, 48 h, read-out: GI; in short: as §1
[12] = tested on: CAKI-1; assay: Growth inhibition of human Caki1 cells at 10 uM after 48 hrs by sulforhodamine B assay; details: CAKI-1, 48 h, read-out: GI; in short: as §1
[13] = tested on: MDA-MB-231; assay: Growth inhibition of human MDA-MB-231 cells at 10 uM after 48 hrs by sulforhodamine B assay; details: MDA-MB-231, 48 h, read-out: GI; in short: as §1
[14] = tested on: HL-60(TB); assay: Cytotoxicity against human HL-60(TB) cells after 48 hrs by sulforhodamine B assay; details: HL-60, 48 h
In short: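 NCI 60-panel five-dose assay. Cells are grown in RPMI 1640 with 5% FBS and L-glutamine. They are plated at 5000–40,000 cells/well according to doubling time and pre-incubated 24 h at 37 °C, 5% CO2. DMSO-stock compound is added at five 10-fold or ½-log dilutions for 48 h. Settled suspension cells are fixed, then SRB-stained and read at 515 nm. Percent growth is computed from time-zero, control and treated absorbances, and LC50 is taken where protein falls 50% below the starting level.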

[15] = tested on: RPMI-8226; assay: Cytotoxicity against human RPMI8226 cells after 48 hrs by sulforhodamine B assay; details: RPMI-8226, 48 h
In short: (§2)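 NCI 60-panel screen. Cells were grown in RPMI 1640 with 5% FBS and L-glutamine and plated at 5000–40,000 cells/well according to doubling time. They were preincubated 24 h at 37 °C, 5% CO2, then exposed 48 h to five 10-fold dilutions. Adherent cells were fixed with cold TCA, final 10%; suspension cells were fixed after settling. Cells were stained with 0.4% SRB and read at 515 nm. Tz/C/Ti growth curves gave GI50, TGI and LC50.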

[16] = tested on: SW-620; assay: Cytotoxicity against human SW620 cells after 48 hrs by sulforhodamine B assay; details: SW-620, 48 h; in short: as §2
[17] = tested on: SNB-19; assay: Cytotoxicity against human SNB19 cells after 48 hrs by sulforhodamine B assay; details: SNB-19, 48 h; in short: as §2
[18] = tested on: U-251; assay: Cytotoxicity against human U251 cells after 48 hrs by sulforhodamine B assay; details: U-251, 48 h
In short: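 NCI 60 panel five-dose screen. Cells in RPMI 1640 with 5% FBS and 2 mM L-glutamine, plated at 5000–40,000 cells/well and preincubated 24 h. Compounds were tested at five 10-fold concentrations (0.01–100) for 48 h at 37 °C, 5% CO2. Cells were fixed with TCA and stained with SRB, absorbance 515 nm. GI50, TGI and LC50 were taken from % growth curves against time-zero and control.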

[19] = tested on: LOX IMVI; assay: Cytotoxicity against human LOXIMVI cells after 48 hrs by sulforhodamine B assay; in short: as §2
[20] = tested on: Malme-3M; assay: Cytotoxicity against human MALME-3M cells after 48 hrs by sulforhodamine B assay; in short: as §2
[21] = tested on: OVCAR-4; assay: Cytotoxicity against human OVCAR4 cells after 48 hrs by sulforhodamine B assay; details: OVCAR-4, 48 h; in short: as §2
[22] = tested on: A498; assay: Cytotoxicity against human A498 cells after 48 hrs by sulforhodamine B assay; details: A498, 48 h; in short: as §2
[23] = tested on: MDA-MB-468; assay: Cytotoxicity against human MDA-MB-468 cells after 48 hrs by sulforhodamine B assay; details: MDA-MB-468, 48 h; in short: as §2
[24] = tested on: K562; assay: Growth inhibition of human K562 cells at 10 uM after 48 hrs by sulforhodamine B assay; details: K562, 48 h, read-out: GI; in short: as §1
[25] = tested on: MOLT-4; assay: Growth inhibition of human MOLT4 cells at 10 uM after 48 hrs by sulforhodamine B assay; details: MOLT-4, 48 h, read-out: GI; in short: as §1
[26] = read-out: LC50 (the source's name)

`O=C(CCc1nnc(-c2ccc(Cl)cc2Cl)o1)c1nc2ccccc2[nH]1` was tested, and the inhibition of growth at 10 µM [1] was 16.3%, the inhibition of growth at 10 µM [2] was 38.1% and the inhibition of growth at 10 µM [3] was 24%. For the same compound, the inhibition of growth at 10 µM [4] was 22.7%, the inhibition of growth at 10 µM [5] was 18.5% and the inhibition of growth at 10 µM [6] was 90.6%. The inhibition of growth at 10 µM [7] was 47.5%, the inhibition of growth at 10 µM [8] was 44.2% and the inhibition of growth at 10 µM [9] was 42.4%. For the same compound, the inhibition of growth at 10 µM [10] was 33.6%, the inhibition of growth at 10 µM [11] was 41.2% and the inhibition of growth at 10 µM [12] was 40.2%. The inhibition of growth at 10 µM [13] was 61.7%, the GI50 [14] was 2.23 µM and the TGI [14] was 19.3 µM. The CC50 [14, 26] was 100 µM, the GI50 [15] was 3.61 µM and the TGI [15] was 23.3 µM. It also gave a CC50 [15, 26] of 100 µM, a GI50 [16] of 3.46 µM and a TGI [16] of 16.3 µM. For the same compound, the CC50 [16, 26] was 74.3 µM, the GI50 [17] was 17.4 µM and the TGI [17] was 100 µM. For the same compound, the CC50 [17, 26] was 100 µM, the GI50 [18] was 10.9 µM and the TGI [18] was 77.6 µM. The CC50 [18, 26] was 100 µM, the GI50 [19] was 4.03 µM and the TGI [19] was 39.8 µM. It also gave a CC50 [19, 26] of 100 µM, a GI50 [20] of 13 µM and a TGI [20] of 52.6 µM. For the same compound, the CC50 [20, 26] was 100 µM, the GI50 [21] was 5.93 µM and the TGI [21] was 100 µM. The CC50 [21, 26] was 100 µM, the GI50 [22] was 1.53 µM and the TGI [22] was 10.1 µM. It also gave a CC50 [22, 26] of 100 µM, a GI50 [23] of 0.797 µM and a TGI [23] of 12.2 µM. For the same compound, the CC50 [23, 26] was 100 µM, the inhibition of growth at 10 µM [24] was 97.8% and the inhibition of growth at 10 µM [25] was 79.3%.
